In ChEMBL document CHEMBL1145922, “1,2-benzisoxazole phosphorodiamidates as novel anticancer prodrugs requiring bioreductive activation” (J Med Chem, 2003):

What was measured:
Type in all cases: functional
Homo sapiens = species: Homo sapiens; assay: Percent formation of compound upon incubation of 15 for 60 minutes with human P450 reductase microsomes in hypoxic condition in presence of NADPH
Procedure, shortened: (§1)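 Human or rat P450 reductase microsomes at 1 mg/mL protein, substrate 0.25 mM and cofactor 0.5 mM; pCMBA 2 mM where stated. Anaerobic samples purged with nitrogen 15–20 min in septum-sealed vials. 60 min at 37 °C, stopped with ice-cold methanol. Ketone metabolite quantified by HPLC (C-18, methanol/water 50:50, UV 254 nm) as percent of equimolar substrate. Mean of two experiments.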

Rattus norvegicus [1] = species: Rattus norvegicus; assay: Percent formation of compound upon incubation of 15 with phenobarbit-induced rat liver microsomal fraction in hypoxic condition in presence of pCMBA at a concentration of 4 mM
Procedure, shortened: (§2)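 Phenobarbital-induced rat liver microsomes; inhibitors SKF-525A (in methanol) or pCMBA (in DMF) at 0–4 mM final. pCMBA preincubated 30 min before NADPH; SKF-525A incubated 15 min with microsomes and NADPH. Hypoxic samples nitrogen-purged. Substrate 2.5 mM added, 30 min at 37 °C. Ketone metabolite by HPLC at 254 nm as percent of substrate; % inhibition relative to no inhibitor. Mean of two experiments.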

Rattus norvegicus [2] = species: Rattus norvegicus; assay: Percent formation of compound upon incubation of 15 with phenobarbit-induced rat liver microsomal fraction in oxic condition in presence of SKF-525A at a concentration of 0 mM; procedure, shortened: as §2
Rattus norvegicus [3] = species: Rattus norvegicus; assay: Percent formation of compound upon incubation of 15 with phenobarbit-induced rat liver microsomal fraction in oxic condition in presence of SKF-525A at a concentration of 4 mM; procedure, shortened: as §2
Rattus norvegicus [4] = species: Rattus norvegicus; assay: Percent formation of compound upon incubation of 15 with phenobarbit-induced rat liver microsomal fraction in oxic condition in presence of pCMBA at a concentration of 1 mM; procedure, shortened: as §2
Rattus norvegicus [5] = species: Rattus norvegicus; assay: Percent formation of compound upon incubation of 15 with phenobarbit-induced rat liver microsomal fraction in oxic condition in presence of pCMBA at a concentration of 4 mM; procedure, shortened: as §2
Rattus norvegicus [6] = species: Rattus norvegicus; assay: Tested for formation of compound upon incubation of compound 15 for 30 minutes with rat liver cystolic fractions in hypoxic condition in the absence of cofactor
Procedure, shortened: (§3)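 Phenobarbital-induced rat liver S-9, microsomal or cytosolic fraction with 5 mM cofactor (NADPH, NADH, benzaldehyde or 2-hydroxypyrimidine) or none. Substrate 2.5 mM final, added from methanol/water 50:50. Hypoxic vials purged with nitrogen 15–20 min. 30 min at 37 °C, quenched with ice-cold methanol. Ketone metabolite by HPLC at 254 nm as percent of equimolar substrate.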

Rattus norvegicus [7] = species: Rattus norvegicus; assay: Tested for formation of compound upon incubation of compound 15 for 30 minutes with rat liver cystolic fractions in hypoxic condition in the presence of NADPH; procedure, shortened: as §3
Rattus norvegicus [8] = species: Rattus norvegicus; assay: Tested for formation of compound upon incubation of compound 15 for 30 minutes with rat liver subcellular fractions in oxic condition in the presence of 2-hydroxypyrimidine
Procedure, shortened: (§4)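 Phenobarbital-induced rat liver S-9 fraction (2 mL) with 5 mM cofactor (NADPH, NADH, benzaldehyde or 2-hydroxypyrimidine), substrate 2.5 mM final, added in methanol/water 50:50; aerobic, 30 min at 37 °C. Quenched with ice-cold methanol, proteins spun down, supernatant analysed by reverse-phase C-18 HPLC, UV 254 nm; ketone metabolite given as percent of equimolar substrate; three experiments.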

Rattus norvegicus [9] = species: Rattus norvegicus; assay: Percent formation of compound upon incubation of 15 with phenobarbit-induced rat liver microsomal fraction in hypoxic condition in presence of SKF-525A at a concentration of 1 mM; procedure, shortened: as §2
Rattus norvegicus [10] = species: Rattus norvegicus; assay: Tested for formation of compound upon incubation of compound 15 for 30 minutes with rat liver subcellular fractions in oxic condition in the presence of benzaldehyde; procedure, shortened: as §4
Rattus norvegicus [11] = species: Rattus norvegicus; assay: Tested for formation of compound upon incubation of compound 15 for 30 minutes with uninduced rat liver S-9 fractions in hypoxic condition in the absence of cofactor
Procedure, shortened: (§5)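 Uninduced rat liver S-9 (22.5 mg/mL protein, 2 mL) with 5 mM NADPH or no cofactor, substrate 2.5 mM final; hypoxic samples nitrogen-purged 15–20 min in septum-sealed vials, else aerobic; 30 min at 37 °C. Methanol quench, centrifugation, C-18 HPLC with UV 254 nm; metabolite as percent of equimolar substrate. NADPH runs three experiments, no-cofactor runs two.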

Rattus norvegicus [12] = species: Rattus norvegicus; assay: Tested for formation of compound upon incubation of compound 15 for 30 minutes with uninduced rat liver S-9 fractions in hypoxic condition in the presence of NADPH; procedure, shortened: as §5
Rattus norvegicus [13] = species: Rattus norvegicus; assay: Tested for formation of compound upon incubation of compound 15 for 30 minutes with uninduced rat liver S-9 fractions in oxic condition in the absence of cofactor; procedure, shortened: as §5
Rattus norvegicus [14] = species: Rattus norvegicus; assay: Percent formation of compound upon incubation of 15 for 60 minutes with rat P450 reductase microsomes in oxic condition in presence of NADPAH; procedure, shortened: as §1
Rattus norvegicus [15] = species: Rattus norvegicus; assay: Percent formation of compound upon incubation of 15 with phenobarbit-induced rat liver microsomal fraction in hypoxic condition in presence of SKF-525A at a concentration of 0 mM; procedure, shortened: as §2
Rattus norvegicus [16] = species: Rattus norvegicus; assay: Tested for formation of compound upon incubation of compound 15 for 30 minutes with rat liver subcellular fractions in hypoxic condition in the presence of benzaldehyde; procedure, shortened: as §3
Rattus norvegicus [17] = species: Rattus norvegicus; assay: Tested for formation of compound upon incubation of compound 15 for 30 minutes with rat liver subcellular fractions in oxic condition in the absence of cofactor; procedure, shortened: as §3
Rattus norvegicus [18] = species: Rattus norvegicus; assay: Tested for formation of compound upon incubation of compound 15 for 30 minutes with rat liver microsomal fractions in oxic condition in the presence of NADPH; procedure, shortened: as §3
Rattus norvegicus [19] = species: Rattus norvegicus; assay: Tested for formation of compound upon incubation of compound 15 for 30 minutes with rat liver subcellular fractions in hypoxic condition in the absence of cofactor; procedure, shortened: as §3
Rattus norvegicus [20] = species: Rattus norvegicus; assay: Tested for formation of compound upon incubation of compound 15 for 30 minutes with rat liver subcellular fractions in hypoxic condition in the presence of NADH; procedure, shortened: as §3
Rattus norvegicus [21] = species: Rattus norvegicus; assay: Tested for formation of compound upon incubation of compound 15 for 30 minutes with rat liver subcellular fractions in hypoxic condition in the presence of NADPH; procedure, shortened: as §3
Rattus norvegicus [22] = species: Rattus norvegicus; assay: Percent inhibition of formation of compound upon incubation of 15 with phenobarbit-induced rat liver microsomal fraction in hypoxic condition in presence of pCMBA at a concentration of 4 mM; procedure, shortened: as §2
Rattus norvegicus [23] = species: Rattus norvegicus; assay: Percent inhibition of formation of compound upon incubation of 15 with phenobarbit-induced rat liver microsomal fraction in oxic condition in presence of pCMBA at a concentration of 0 mM; procedure, shortened: as §2
Rattus norvegicus [24] = species: Rattus norvegicus; assay: Percent inhibition of formation of compound upon incubation of 15 with phenobarbit-induced rat liver microsomal fraction in oxic condition in presence of pCMBA at a concentration of 1 mM; procedure, shortened: as §2
Rattus norvegicus [25] = species: Rattus norvegicus; assay: Percent inhibition of formation of compound upon incubation of 15 with phenobarbit-induced rat liver microsomal fraction in oxic condition in presence of pCMBA at a concentration of 4 mM; procedure, shortened: as §2
Rattus norvegicus [26] = species: Rattus norvegicus; assay: Percent inhibition of formation of compound upon incubation of 15 with phenobarbit-induced rat liver microsomal fraction in hypoxic condition in presence of SKF-525A at a concentration of 2 mM; procedure, shortened: as §2
Rattus norvegicus [27] = species: Rattus norvegicus; assay: Percent inhibition of formation of compound upon incubation of 15 with phenobarbit-induced rat liver microsomal fraction in hypoxic condition in presence of SKF-525A at a concentration of 4 mM; procedure, shortened: as §2
Rattus norvegicus [28] = species: Rattus norvegicus; assay: Percent inhibition of formation of compound upon incubation of 15 with phenobarbit-induced rat liver microsomal fraction in oxic condition in presence of SKF-525A at a concentration of 1 mM; procedure, shortened: as §2

Formation (Homo sapiens): 1.7% | Formation (Rattus norvegicus [14]): 1.5%
SMILES: CCC(=O)c1ccccc1O
Formation (Rattus norvegicus [1]): 0.5% | Formation (Rattus norvegicus [2]): 44.9% | Formation (Rattus norvegicus [3]): 26.9% | Formation (Rattus norvegicus [4]): 0.5% | Formation (Rattus norvegicus [5]): 0.7% | Formation (Rattus norvegicus [6]): 1.4% | Formation (Rattus norvegicus [7]): 3.6% | Formation (Rattus norvegicus [8]): 0.6% | Formation (Rattus norvegicus [9]): 54.6% | Formation (Rattus norvegicus [10]): 0.7% | Formation (Rattus norvegicus [11]): 0.9% | Formation (Rattus norvegicus [12]): 9.4% | Formation (Rattus norvegicus [13]): 1.6% | Formation (Rattus norvegicus [15]): 70.8% | Formation (Rattus norvegicus [16]): 2% | Formation (Rattus norvegicus [17]): 0.5% | Formation (Rattus norvegicus [18]): 73% | Formation (Rattus norvegicus [19]): 2.2% | Formation (Rattus norvegicus [20]): 28.5% | Formation (Rattus norvegicus [21]): 88.5% | inhibition (Rattus norvegicus [22]): 99% | inhibition (Rattus norvegicus [23]): 0% | inhibition (Rattus norvegicus [24]): 99% | inhibition (Rattus norvegicus [25]): 99% | inhibition (Rattus norvegicus [26]): 29% | inhibition (Rattus norvegicus [27]): 36% | inhibition (Rattus norvegicus [28]): 18%
